The test system of one series is Mus musculus. The experiment in a line: In vivo modulation of gamma secretase in po dosed transgenic J20 mouse overexpressing human APP assessed as reduction in plasma amyloid beta42 level administered via gavage for 3 consecutive days and measured after 4 hrs post last dose on day 3 by meso scale discovery. It is filed as functional, organism-based. The following applies: dose mg/kg 25-100, time 3.0 day. A digest of the protocol: (§1)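 Female J20 mice, 5–6 months old (n=5/dose), dosed orally at 25, 50 or 100 mg/kg or with vehicle (5% NMP/95% PEG300) for 3 consecutive days. Plasma was taken 4 h after the final dose. Aβ38/40/42 measured by Meso Scale multiplex immunoassay, with % reduction relative to vehicle. Mean ± SEM, ANOVA.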

Series [1] is described as follows: Oral bioavailability in CD-1 mouse at 5 mg/kg administered as single dose measured up to 24 hrs. The following applies: in vivo. Type of series: ADME, organism-based. A digest of the protocol:
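CD-1 mouse PK after single iv (1 mg/kg) and oral gavage (5 mg/kg) dosing, with plasma sampled to 24 h (n=3/timepoint) and measured by HPLC/MS/MS. F(%) = (AUC0-inf po × Dose iv)/(AUC0-inf iv × Dose po) × 100.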

In series [2] the target is Gamma-secretase (Homo sapiens) (UniProt Q96BI3+Q9NZ42+Q8WW43+P49768+Q92542+P49810). The series is described as follows: Modulation of gamma secretase in human SH-SY5Y cells overexpressing wild type APP751 assessed as effect on total amyloid beta level by meso scale discovery. Type of series: cell-based. In a few lines: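 SHSY5Y cells stably overexpressing wild-type human APP751 treated with the compound over a concentration range. Aβ38, Aβ40, Aβ42 and total Aβ in the medium measured by MSD triplex immunoassay (4G8 detection, 2 h at room temperature). Concentrations back-fitted from standard curves.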

Series [3] is described as follows: AUClast in CD-1 mouse at 5 mg/kg, po administered as single dose measured up to 24 hrs. It is filed as ADME, organism-based. More on the design: route oral, dose 5 mg/kg, time <=24. The following applies: in vivo. In a few lines: (§2)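 Male CD-1 mice, 6–8 weeks old, single dose by tail vein (1 mg/kg, 3% NMP/45% PEG300/12% ethanol/40% water) or oral gavage (5 mg/kg, 5% NMP/95% PEG300). Retro-orbital plasma sampled 0.083 (iv only) to 24 h, n=3/timepoint, and analysed by HPLC/MS/MS. Non-compartmental analysis. Half-life taken from the terminal phase using ≥3 non-zero points after Tmax.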

A short description of series [4]: Drug level in brain of transgenic Tg2576 mouse overexpressing human APP harboring K595N/M596L Swedish double mutant at 50 mg/kg, po administered via gavage for 14 consecutive days and measured after 4 hrs post last dose on day 14 by HPLC-MS/MS analysis. It is filed as ADME, organism-based. The following applies: time 14 day, read-out: Ct. A digest of the protocol: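 Female Tg2576 mice, 5–6 months old, gavaged with 50 mg/kg daily for 14 days (vehicle 5% NMP/95% PEG300), n=12/dose. Plasma and brain collected 4 h after the last dose and analysed by LC-MS/MS. LLOQ was 1 ng/mL in plasma and 5 ng/g in brain.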

A short description of series [5]: Ratio of drug concentration in CD-1 mouse brain to plasma at 5 mg/kg, po measured after 1 hr. It is filed as ADME, organism-based. In a few lines:
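Male CD-1 mice dosed once iv (1 mg/kg) or by oral gavage (5 mg/kg). Brain and plasma collected 1 h post dose (n=3/timepoint). Drug levels by HPLC/MS/MS; brain/plasma ratio calculated from these levels.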

A short description of series [6]: In vivo modulation of gamma secretase in transgenic J20 mouse overexpressing human APP assessed as reduction in plasma amyloid beta42 level at 50 mg/kg, po administered via gavage for 3 consecutive days and measured after 4 hrs post last dose on day 3 by meso scale discovery relative to control. Type of series: functional. Also on record: scale not given: the % may be the effect or the level left. The following applies: time 3 day. A digest of the protocol:
as §1

Series [7] in a line: Ratio of drug level in brain to plasma of transgenic Tg2576 mouse overexpressing human APP harboring K595N/M596L Swedish double mutant at 50 mg/kg, po administered via gavage for 14 consecutive days and measured after 4 hrs post last dose on day 14 by HPLC-MS/MS analysis. Type of series: ADME, organism-based. The following applies: 336 h, time 14 day. In a few lines: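 Female Tg2576 mice, 5–6 months old (n=12/dose), given 50 mg/kg by oral gavage daily for 14 days in 5% NMP/95% PEG300. Sacrificed 4 h after the day-14 dose. Plasma and brain drug levels measured by LC-MS/MS (LLOQ 1 ng/mL plasma, 5 ng/g brain). Ratio = brain/plasma.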

Series [8] is described as follows: In vivo modulation of gamma secretase transgenic Tg2576 mouse overexpressing human APP harboring K595N/M596L Swedish double mutant assessed as reduction in plasma amyloid beta38 level at 50 mg/kg, po administered via gavage for 14 consecutive days and measured after 4 hrs post last dose on day 14 by meso scale discovery relative to control. It is filed as functional. Also on record: scale not given: the % may be the effect or the level left. The following applies: time 14 day. In a few lines:
(§3)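 Female Tg2576 mice, 5–6 months old (n=12/dose), gavaged daily for 14 days with 50 mg/kg or vehicle (5% NMP/95% PEG300). Plasma and brain taken 4 h after the last dose. Aβ38/40/42 quantified by Meso Scale multiplex assay, with % reduction versus vehicle. Mean ± SEM, ANOVA.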

The nature of series [9]: In vivo modulation of gamma secretase transgenic Tg2576 mouse overexpressing human APP harboring K595N/M596L Swedish double mutant assessed as reduction in brain amyloid beta38 level at 50 mg/kg, po administered via gavage for 14 consecutive days and measured after 4 hrs post last dose on day 14 by meso scale discovery relative to control. Type of series: functional. Also on record: scale not given: the % may be the effect or the level left. The following applies: time 14 day. In a few lines:
as §3

Series [10] is described as follows: Half life in CD-1 mouse at 1 mg/kg, iv administered as single dose measured up to 24 hrs. Type of series: ADME, organism-based. The following applies: CD-1, mouse, in vivo. A digest of the protocol:
as §2

Series [11] is described as follows: In vivo modulation of gamma secretase in transgenic J20 mouse overexpressing human APP assessed as reduction in plasma amyloid beta38 level at 25 mg/kg, po administered via gavage for 3 consecutive days and measured after 4 hrs post last dose on day 3 by meso scale discovery relative to control. More on the design: scale not given: the % may be the effect or the level left. The following applies: time 3 day. It is filed as functional. In a few lines:
as §1

The nature of series [12]: Drug level in plasma of transgenic J20 mouse overexpressing human APP at 25 mg/kg, po administered via gavage for 3 consecutive days and measured after 4 hrs post last dose on day 3 by HPLC-MS/MS analysis. Type of series: ADME, organism-based. The following applies: time 3 day. In a few lines: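 Female J20 mice, 5–6 months old, given 25, 50 or 100 mg/kg orally (5% NMP/95% PEG300) daily for 3 days, n=5/dose. Plasma and brain taken 4 h after the final dose and analysed by LC-MS/MS. LLOQ was 1 ng/mL in plasma and 5 ng/g in brain.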

For series [13], the target named is Voltage-gated inwardly rectifying potassium channel KCNH2 (Homo sapiens, UniProt Q12809). The experiment in a line: Inhibition of human ERG expressed in HEK293 cells by patch clamp assay. It is filed as cell-based.
Voltage-gated inwardly rectifying potassium channel KCNH2, sequence (Q12809 whole entry): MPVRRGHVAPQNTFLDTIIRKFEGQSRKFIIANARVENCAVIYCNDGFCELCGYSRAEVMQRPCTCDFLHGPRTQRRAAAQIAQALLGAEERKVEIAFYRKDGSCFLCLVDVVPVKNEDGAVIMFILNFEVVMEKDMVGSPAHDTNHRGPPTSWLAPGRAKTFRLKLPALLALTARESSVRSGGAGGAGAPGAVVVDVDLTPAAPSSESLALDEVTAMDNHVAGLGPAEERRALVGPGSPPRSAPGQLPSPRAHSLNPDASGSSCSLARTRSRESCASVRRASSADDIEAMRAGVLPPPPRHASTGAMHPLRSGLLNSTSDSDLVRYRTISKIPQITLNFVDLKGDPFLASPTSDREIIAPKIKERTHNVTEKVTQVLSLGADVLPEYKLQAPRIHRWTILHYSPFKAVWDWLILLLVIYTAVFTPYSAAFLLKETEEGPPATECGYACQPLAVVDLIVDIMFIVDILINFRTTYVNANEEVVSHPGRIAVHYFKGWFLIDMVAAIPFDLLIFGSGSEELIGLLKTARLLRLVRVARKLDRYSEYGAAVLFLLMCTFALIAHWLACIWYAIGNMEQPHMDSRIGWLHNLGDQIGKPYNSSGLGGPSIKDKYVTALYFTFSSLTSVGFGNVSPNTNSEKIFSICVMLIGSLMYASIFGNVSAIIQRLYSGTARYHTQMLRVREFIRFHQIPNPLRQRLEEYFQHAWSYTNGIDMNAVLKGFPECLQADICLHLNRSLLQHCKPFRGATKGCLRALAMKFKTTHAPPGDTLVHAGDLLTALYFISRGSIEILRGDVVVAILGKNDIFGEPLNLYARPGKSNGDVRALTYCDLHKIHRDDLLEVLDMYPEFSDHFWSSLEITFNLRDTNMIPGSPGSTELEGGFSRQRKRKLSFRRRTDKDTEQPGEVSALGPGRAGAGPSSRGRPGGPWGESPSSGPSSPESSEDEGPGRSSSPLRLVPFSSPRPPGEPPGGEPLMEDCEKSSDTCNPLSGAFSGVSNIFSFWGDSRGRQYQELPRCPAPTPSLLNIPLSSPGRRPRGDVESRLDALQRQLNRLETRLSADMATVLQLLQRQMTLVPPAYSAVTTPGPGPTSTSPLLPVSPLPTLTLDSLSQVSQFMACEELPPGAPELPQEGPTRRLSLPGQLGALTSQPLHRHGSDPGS
The nature of series [14]: Efflux ratio of apparent permeability from basolateral to apical membrane over apical to basolateral membrane in MDCK-MDR1 cells. It is filed as ADME, cell-based, Canis lupus familiaris. The following applies: dog. A digest of the protocol:
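Calculated as B-A/A-B apparent permeability ratio across MDR1-MDCK cell monolayers; A-B permeability expressed as ×10⁻⁶ cm/s.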

A further series deals with Cytochrome P450 3A4 (Homo sapiens, UniProt P08684). The series is described as follows: Inhibition of recombinant CYP3A4 (unknown origin) by fluorescence-based assay. Type of series: ADME.
Cytochrome P450 3A4, sequence (P08684 whole entry): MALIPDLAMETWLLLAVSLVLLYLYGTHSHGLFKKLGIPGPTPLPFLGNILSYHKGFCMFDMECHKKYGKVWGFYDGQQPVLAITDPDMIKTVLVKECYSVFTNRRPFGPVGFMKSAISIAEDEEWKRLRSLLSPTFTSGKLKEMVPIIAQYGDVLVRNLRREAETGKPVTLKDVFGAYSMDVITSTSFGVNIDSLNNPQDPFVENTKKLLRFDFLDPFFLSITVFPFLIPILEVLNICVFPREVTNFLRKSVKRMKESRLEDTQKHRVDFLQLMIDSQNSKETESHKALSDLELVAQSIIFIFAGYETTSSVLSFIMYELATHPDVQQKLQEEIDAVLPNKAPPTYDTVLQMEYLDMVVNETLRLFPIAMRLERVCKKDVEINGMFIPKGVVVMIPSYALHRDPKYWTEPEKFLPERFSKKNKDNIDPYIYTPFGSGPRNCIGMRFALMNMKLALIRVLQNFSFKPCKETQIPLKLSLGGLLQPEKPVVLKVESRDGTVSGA
The nature of series [15]: Drug metabolism in CD-1 mouse liver. Type of series: ADME, tissue-based. The following applies: read-out: Drug metabolism. A digest of the protocol:
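Test compound at 1 μM incubated 30 min with human, rat or mouse liver microsomes (1 mg/mL); parent remaining expressed as %.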

Active and inactive are the calls of the source. The rule behind the calls is not given here.

In the case of `CCn1nc2c(c1Nc1nc(-c3ccc(-n4cnc(C)c4)c(OC)n3)cs1)CCC2`, the Activity entry with Mus musculus was “Dose-dependent effect”; in [6] it was 40%; in [8], 111%; in series [9] it was 0%; in series [11], 19%. The F in series [1] stood at 66%. Moreover, in series [2], the result was inactive. The AUClast in series [3] is 1205 ng·h/mL. Further, in series [4], the concentration at 336 h was found to be 425 ng/g. Besides, the figures for the BPR in series [5] and in [7] were 0.4 and 0.374, respectively. The same compound returned a half-life in [10] of 42 min. Further, in [12], the concentration at 72 h turned out to be 86 ng/mL.
In the case of `COc1nc(-c2csc(Nc3c4c(nn3CCF)CCCC4)n2)ccc1-n1cnc(C)c1`, in [2], the outcome was inactive. In addition, the IC50 came out at 11.4 µM in series [13] and 1 µM on Cytochrome P450 3A4. In addition, in [14], the Ratio came to 1.9. Moreover, the BPR in [5] is on record as 0.68. For the same compound, the values for the Activity in [6] and in [11] were 48% and 18%, respectively. In addition, the concentration at 72 h in series [12] amounted to 72 ng/mL. For the same compound, the metabolised in series [15] is 60%.

Source of the values: ChEMBL document CHEMBL4699542, “Design and synthesis of novel methoxypyridine-derived gamma-secretase modulators” (Bioorg Med Chem, 2020).
